Laboratory results as given in ChEMBL document CHEMBL1147263, “New cinnamylphenols from Dalbergia species with cancer chemopreventive activity” (J Nat Prod, 2003).

Experiments:
[1] = system: Raji; experiment: Inhibition of 12-O-tetradecanoylphorbol-13-acetate-induced EBV-early antigen activation in human Raji cells assessed as EA induction at 32 nmol relative to 12-O-tetradecanoylphorbol-13-acetate; format: cell-based; parameters: scale not given: the % may be the effect or the level left; details: human gammaherpesvirus 4
Outline: (§1)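 Raji cells at 10^6 cells/mL resuspended in RPMI 1640 + 10% FCS containing 4 mM n-butyric acid, 32 pmol TPA (20 ng/mL in DMSO) and test compound in DMSO. Incubated 48 h at 37 °C. EA-positive cells scored blind, ≥500 cells per assay. Reported as % EBV-EA activation ± SD relative to the TPA-only control (100%).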

[2] = system: Raji; experiment: Inhibition of 12-O-tetradecanoylphorbol-13-acetate-induced EBV-early antigen activation in human Raji cells assessed as EA induction at 0.32 nmol relative to 12-O-tetradecanoylphorbol-13-acetate; format: cell-based; parameters: scale not given: the % may be the effect or the level left; details: human gammaherpesvirus 4; outline: as §1
[3] = Inhibition of 12-O-tetradecanoylphorbol-13-acetate-induced EBV-early antigen activation in human Raji cells assessed per 32 pmol TPA; format: cell-based, human gammaherpesvirus 4
Outline: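 IC50 given as the mol ratio of compound to TPA giving 50% inhibition of EBV-EA activation versus the TPA-only control (32 pmol TPA = 100%). Raji cells were kept in RPMI 1640/10% FCS with 4 mM n-butyric acid and DMSO-dissolved compound at 10–1000 mol ratio, 48 h, 37 °C. EA-positive cells were counted blind, ≥500 per assay.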

[4] = Cytotoxicity against human Raji cells assessed as cell viability at 0.32 nmol after 48 hrs by trypan blue staining method; format: cell-based; details: read-out: Activity
Outline: (§2)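 Raji cells grown to 10^6 cells/mL, pelleted and resuspended in RPMI 1640 + 10% FCS with 4 mM n-butyric acid, 32 pmol TPA (20 ng/mL) and test compound in DMSO (mol ratio to TPA 10–1000, i.e. 0.32–32 nmol). Incubated 48 h at 37 °C. Viability then counted on a hemocytometer with Trypan Blue. ≥60% survival required for valid EA readings.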

[5] = system: Raji; experiment: Inhibition of 12-O-tetradecanoylphorbol-13-acetate-induced EBV-early antigen activation in human Raji cells assessed as EA induction at 16 nmol relative to 12-O-tetradecanoylphorbol-13-acetate; format: cell-based; parameters: scale not given: the % may be the effect or the level left; details: human gammaherpesvirus 4; outline: as §1
[6] = system: Raji; experiment: Inhibition of 12-O-tetradecanoylphorbol-13-acetate-induced EBV-early antigen activation in human Raji cells assessed as EA induction at 3.2 nmol relative to 12-O-tetradecanoylphorbol-13-acetate; format: cell-based; parameters: scale not given: the % may be the effect or the level left; details: human gammaherpesvirus 4; outline: as §1
[7] = Cytotoxicity against human Raji cells assessed as cell viability at 32 nmol after 48 hrs by trypan blue staining method; format: cell-based; details: read-out: Activity; outline: as §2
[8] = Cytotoxicity against human Raji cells assessed as cell viability at 16 nmol after 48 hrs by trypan blue staining method; format: cell-based; details: read-out: Activity; outline: as §2
[9] = Cytotoxicity against human Raji cells assessed as cell viability at 3.2 nmol after 48 hrs by trypan blue staining method; format: cell-based; details: read-out: Activity; outline: as §2

Molecule `CC1=C(/C=C/C(C)=C/C=C/C(C)=C/C=C/C=C(C)/C=C/C=C(C)/C=C/C2=C(C)CCCC2(C)C)C(C)(C)CCC1` [BETA CAROTENE] has an Activity [1] of 9.1%, an Activity [2] of 100% and an IC50 [3] of 400 molar ratio.

`COc1c(O)cccc1/C=C/Cc1ccc(O)c(OC)c1OC` [DALBERATIN A] gave a viability at 48 h, 0.32 nmol [4] of over 80%, an Activity [1] of 0% and an Activity [5] of 18.5%. The Activity [6] was 63.6%, the Activity [2] was 85.1% and the IC50 [3] was 213 molar ratio. It also gave a viability at 48 h, 32 nmol [7] of 60%, a viability at 48 h, 16 nmol [8] of over 80% and a viability at 48 h, 3.2 nmol [9] of over 80%.

For `COc1ccc(O)c(/C=C/Cc2ccc(O)c(OC)c2OC)c1` [DALBERATIN B], the viability at 48 h, 0.32 nmol [4] was over 80%, the Activity [1] was 0% and the Activity [5] was 31.1%. The Activity [6] was 68.3%, the Activity [2] was 91.7% and the IC50 [3] was 303 molar ratio. The viability at 48 h, 32 nmol [7] was 70%, the viability at 48 h, 16 nmol [8] was over 80% and the viability at 48 h, 3.2 nmol [9] was over 80%.

Work on `COc1ccc(C/C=C/c2cccc(O)c2OC)c(OC)c1O` [DALBERATIN C] yielded a viability at 48 h, 0.32 nmol [4] of over 80%, an Activity [1] of 0% and an Activity [5] of 20.9%. For the same molecule, the Activity [6] was 65%, the Activity [2] was 86.7% and the IC50 [3] was 223 molar ratio. For the same molecule, the viability at 48 h, 32 nmol [7] was 60%, the viability at 48 h, 16 nmol [8] was over 80% and the viability at 48 h, 3.2 nmol [9] was over 80%.

In the case of `COc1c(O)cccc1/C=C/Cc1ccc(O)c(O)c1OC` [DALBERATIN E], the viability at 48 h, 0.32 nmol [4] is reported as over 80%, the Activity [1] is reported as 0% and the Activity [5] is reported as 16.4%. It also gave an Activity [6] of 60.3%, an Activity [2] of 82% and an IC50 [3] of 209 molar ratio. The viability at 48 h, 32 nmol [7] was 70%, the viability at 48 h, 16 nmol [8] was over 80% and the viability at 48 h, 3.2 nmol [9] was over 80%.
